eIF4H inh – inhibitors of RNA binding by human eIF4H | Q15056 | eIF4H fluorescence polarization binding assay | inhibition, % at 35 µM | actives 0.94% (n = 290,000) | AID 2012;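 note: calls also rest on retests at 20 µM and on dose response follow-up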
PABP polyA inh – PABP-poly(A) binding inhibition. P11940. PABP-poly(A) RNA binding, fluorescence polarization. calls only at 35 µM. actives 1% (n = 290,000). AID 2014;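 note: calls also rest on retests at 20 µM and on dose response follow-up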
Target sequence (P11940 whole entry, looked up): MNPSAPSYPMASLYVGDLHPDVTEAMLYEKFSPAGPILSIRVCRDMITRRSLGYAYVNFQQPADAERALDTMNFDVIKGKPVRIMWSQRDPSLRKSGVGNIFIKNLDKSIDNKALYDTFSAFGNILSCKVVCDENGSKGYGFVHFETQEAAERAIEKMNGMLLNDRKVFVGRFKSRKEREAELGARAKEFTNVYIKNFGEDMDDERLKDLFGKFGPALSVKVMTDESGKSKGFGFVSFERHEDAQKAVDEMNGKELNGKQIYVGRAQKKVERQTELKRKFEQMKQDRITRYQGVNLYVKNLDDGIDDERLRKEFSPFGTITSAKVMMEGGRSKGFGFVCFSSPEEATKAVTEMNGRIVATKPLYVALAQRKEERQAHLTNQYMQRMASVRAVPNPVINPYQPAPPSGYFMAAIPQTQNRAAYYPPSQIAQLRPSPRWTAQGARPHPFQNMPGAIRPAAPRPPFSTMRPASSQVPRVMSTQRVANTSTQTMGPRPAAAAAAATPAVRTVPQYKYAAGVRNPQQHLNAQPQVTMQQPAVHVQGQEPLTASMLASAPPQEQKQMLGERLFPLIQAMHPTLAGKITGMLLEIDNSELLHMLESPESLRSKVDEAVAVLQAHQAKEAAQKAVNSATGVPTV
MT1-MMP act inh – inhibitors of human MT1-MMP activation; P50281; HT1080 RFP-PRO-GFP cells, GFP/RFP ratio fluorescence, overnight; percent of plate control window, DMSO zero; GFP/RFP ratio change, % at 20 µM; actives 0.061% (n = 360,000); AID 651647;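 active = GFP/RFP ratio change of at least 30% with cell ATP level not reduced by more than half and red fluorescence within 50% of control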
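Assay system: HT1080 cells carrying an RFP-PRO-GFP reporter | Dosing: Single dose of 20 µM compound, 1% DMSO final | Incubation: Cells overnight before dosing, compound overnight, 37 °C, 5% CO2 | Evaluation: GFP/RFP fluorescence ratio | Control set: DMSO and RFP-L50D-GFP cell wells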
PABP1 MLLE inh – inhibitors of microRNA-mediated deadenylation, human PABP1 MLLE binding | P11940 | GST-MLLE / FITC-PAM2 fluorescence polarization | inhibition, % at 20 µM | actives 0.36% (n = 360,000); in the data active = inhibition above about 35%, passing the limit was not always enough
SKN-1 block – C. elegans SKN-1 inhibition; C. elegans VP596 Pgst-4::GFP/RFP ratio, acrylamide-induced, 24 h; inhibition, % at 21.8 µM; actives 0.49% (n = 360,000);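 active = interference check ratio from 0.5 to 1.5 plus GFP to RFP signal ratio inhibition reaching or exceeding a fixed threshold, cut at about 30% in these data, passing the limit was not always enough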
A number is an active result; - = inactive; ? = inconclusive; . = no result given; + = active, no number. In the library only some 1.8% were active in any assay of this set; here they are far more common. Unless noted, the rule behind the calls is not given here.

SMILES | eIF4H inh | PABP polyA inh | MT1-MMP act inh | PABP1 MLLE inh | SKN-1 block
O=C1c2ccccc2-c2n[nH]c3cccc1c23 | . | . | - | 73.5 | -
N#CC1(Nc2ccc(S(N)(=O)=O)cc2)CCCC1 | . | . | - | - | -
CC(=O)C1=C(C)OC(N)=C(C#N)C1c1ccco1 (stereo unspecified) | ? | ? | - | - | 37
CC1OC2(C)OC(=N)C1(C#N)C(C#N)(C#N)C2c1ccccc1 (stereo unspecified) | ? | - | - | - | -
Cc1ccccc1-c1nc(-c2ccc(Br)o2)no1 | - | - | - | - | 46
COc1cccc(N2CCN(c3ccc4nnc(CCC(=O)Nc5ccccn5)n4n3)CC2)c1 | - | - | - | - | -
CC1CCc2c(sc(NC(=O)c3ccc(Cn4cc([N+](=O)[O-])cn4)o3)c2C#N)C1 (stereo unspecified) | 76.0 | + | - | - | -
COc1ccc(S(=O)(=O)N2CCN(C(=O)CCCN3C(=O)NC4(CCCC4)C3=O)CC2)cc1 | . | . | - | - | -
C/C(=N\NC(=S)NCc1ccccc1)c1cccc(Br)c1 | - | - | - | - | -
O=C(NCc1ccc2c(c1)OCO2)C1CC(=O)N(CCc2ccc(F)cc2)C1 (stereo unspecified) | - | - | - | - | -
CC1CCCCN1C(=O)Cn1nnc(-c2cccnc2)n1 (stereo unspecified) | ? | - | - | 49.1 | -
COc1ccc(CNCCS(=O)(=O)NN2CCOCC2)cc1 | . | . | - | - | -
Cc1ccc(NC2=CC(=O)CC(c3ccco3)C2)c(N)c1 (stereo unspecified) | 104 | + | - | - | -
O=C(N/N=C/c1ccoc1)c1cc(O)cc(O)c1 | 95.9 | + | - | - | -
CC(=O)c1cccc(NC(=S)NC(=O)c2ccc(Br)cc2)c1 | - | - | - | 41 | -
O=C1c2nc3cc(-c4ccco4)[nH]n3c(=O)c2CN1Cc1ccccc1 | 85 | + | - | - | -
O=C(C1CCN(C2CCN(C/C=C/c3ccccc3)CC2)CC1)N1CCOCC1 | 56 | + | - | - | -
C[C@H](CO)N1C[C@H](C)[C@@H](CN(C)S(=O)(=O)c2ccc(F)cc2)Oc2ccc(NC(=O)Cc3ccccc3)cc2C1=O | . | . | - | - | -
CCOC(=O)CN1C(=O)S/C(=C\c2ccc(-c3cccc(C(=O)O)c3C)o2)C1=O | . | . | - | - | -
COc1cccc(NC(=O)NNC(=O)c2ccc3c(c2)NC(=O)C(C)(C)O3)c1 | - | - | - | - | 39.6
N=C1S/C(=C\c2ccc(-c3ccccc3C(=O)O)o2)C(=O)N1c1ccc2c(c1)OCO2 | 87 | + | - | - | -
CN(CCO)c1cccc2c1S(=O)(=O)N[C@H](Cc1ccccc1)CO2 | . | . | - | . | -
COCc1cc(C)n(CC(=O)Nc2ccc(N3CCOCC3)cc2)c(=O)c1C#N | . | . | - | - | -
Cc1ccc2nc(/C(C#N)=C\c3ccc(Oc4ccc(C(F)(F)F)cc4[N+](=O)[O-])cc3)[nH]c2c1 | 76 | + | - | - | -
O=C(O)c1ccccc1N/N=C/c1c(Sc2nnnn2-c2ccccc2)nc2ccccn2c1=O | - | - | - | - | -
SMILES | eIF4H inh | PABP polyA inh | MT1-MMP act inh | PABP1 MLLE inh | SKN-1 block
O=C(COC(=O)c1ccccc1NC(=O)c1ccco1)Nc1ncc(Cl)cc1Cl | - | - | - | - | -
CC1CCN(C(=S)c2ccc(O)cc2)CC1 | - | - | - | 37.4 | -
Oc1ccc(C=NCCc2ccccc2)cc1 | - | - | - | - | -
C(=Cc1c[nH]c2ccccc12)c1nccc2ccccc12 | . | . | - | - | 48
COc1cccc(/C=C2\SC(=S)N(c3cccnc3)C2=O)c1OC | - | - | - | 55 | -
S=C(NCc1ccccc1)C(=S)NCc1ccccc1 | . | . | - | - | 38
COCCN1CC(CNC(=O)c2cc(COc3ccccc3SC)on2)CC1=O (stereo unspecified) | - | - | - | - | -
O=C(COC(=O)c1ccccc1O)Nc1ncc(Cl)cc1Cl | - | + | - | - | -
Cc1noc(C)c1S(=O)(=O)N1CCCC(C(=O)NCCc2ccc(Cl)cc2)C1 (stereo unspecified) | - | - | - | - | 46.6
COc1ccc(CCN2CC(C(=O)NCc3ccon3)CCC2=O)cc1 (stereo unspecified) | . | . | - | - | -
O=C1/C(=C/c2ccc(O)cc2)SC(=S)N1CC1CCCO1 (stereo unspecified) | - | + | - | - | -
CSc1ccccc1NC(=O)C(C)N(C)CC(=O)N1CCN(Cc2ccccc2)CC1 (stereo unspecified) | . | . | - | - | -
CCOc1ccccc1NC(=O)CSc1nnc(-c2ccncc2)o1 | . | . | - | - | -
Cc1ccc(N2CC(C(=O)OCC(=O)c3ccc([N+](=O)[O-])cc3)CC2=O)cc1 (stereo unspecified) | - | - | - | - | -
O=[N+]([O-])c1ccc(S(=O)(=O)c2cccc(C(F)(F)F)c2)nc1 | . | . | - | - | -
COC(=O)C1=C(C)OC(N)=C(C#N)C1c1ccco1 (stereo unspecified) | - | - | - | - | -
O=C1NC(=O)N2CCSC2(Cc2ccccc2)N1 (stereo unspecified) | . | . | - | 41 | -
O=C(N/N=C/C=C/c1ccco1)/C(=C/c1ccccc1)NC(=O)c1ccccc1 | 51.0 | + | - | - | -
O=c1c2ccccc2nc(-c2ccco2)n1/N=C/c1ccco1 | 97 | + | - | - | -
CC1CCCC(C)N1C(=O)COC(=O)c1nn(C)c(=O)c2ccccc12 (stereo unspecified) | - | - | - | - | -
O=C1/C(=C/c2ccco2)SC(=S)N1c1cccnc1 | 92 | + | - | - | -
CCN(C)c1cc2c(c3c1ccn3C)C1CCC2C1 (stereo unspecified) | . | . | - | - | -
CCC(C)[C@H](N)c1cn([C@@H](CCCCN)C(=O)N2CCNCC2)nn1 (stereo partly specified) | - | + | - | - | -
O=C(O)c1ccccc1-c1ccccc1C(=O)Nc1ccc2c(c1)C(O)c1ccccc1-2 (stereo unspecified) | . | . | - | - | -
O=C1C2=C(SCCS2)C(=O)N1CCCO | 101.3 | + | - | 57.7 | -
SMILES | eIF4H inh | PABP polyA inh | MT1-MMP act inh | PABP1 MLLE inh | SKN-1 block
Cc1ccc(NC(=O)CSc2nc(N)cc(=O)[nH]2)cc1S(=O)(=O)N1CCCCCC1 | . | . | - | - | 52.9
CC(Nc1cc(N2CCN(S(=O)(=O)N(C)C)CC2)ccc1[N+](=O)[O-])c1ccccc1 (stereo unspecified) | 77 | + | - | - | -
Nc1cccc(C2=Nc3cccc4cccc(c34)N2)c1 | - | - | - | - | -
COC(=O)C1=C(O)/C(=C\c2ccc(O)c(OC)c2)N=C1C | 56 | + | - | - | -
Cc1cccc(-n2[nH]c(C)c(C=Nc3ccc4[nH]c(=O)[nH]c4c3)c2=O)c1 | 61 | + | - | - | -
O=C(N/N=C/C=C/c1ccco1)c1ccccc1Cl | 77.7 | + | - | - | -
O=C(NCCc1ccccc1F)C1C(=O)Nc2ccccc2C(=O)N1C1CCCCC1 (stereo unspecified) | . | . | - | . | -

Assay outcomes from PubChem.
